Columns and labels:
9L [1] = assay: Drug uptake per 10^6 cells in rat 9L cells after 30 mins; assay type: ADME, cell-based; settings: 0.5 h
Summary of the method: (§1)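 Cultured rat 9L gliosarcoma cells incubated 30 min with 131I-labelled tracer, with or without A-type inhibitor N-MeAIB or L-type inhibitor BCH. Uptake expressed as percent of initial dose per 1 × 10^6 cells, normalized for dose and cell number. Inhibition compared to control by one-way ANOVA; SD shown.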

9L [2] = assay: Drug uptake per 10^6 cells in rat 9L cells after 30 mins assessed as uptake inhibition in presence of 2-aminobicyclo[2.2.1]-heptane-2-carboxylic acid relative to control; assay type: ADME, cell-based; parameters: scale not given: the % may be the effect or the level left; settings: 0.5 h; summary of the method: as §1
Blood [3] = assay: Biodistribution in 9L cells bearing Fischer 344 rat blood at 15 to 30 uCi, iv after 30 mins; assay type: ADME, organism-based; settings: in vivo, 0.5 h
Summary of the method: (§2)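 Male Fischer 344 rats (125–175 g) bearing intracranial 9L gliosarcoma implants; radioiodinated tracer (123I for S, 131I for R) purified in saline, given intravenously. Tissues harvested at 30, 60 or 120 min, radioactivity expressed as %ID/g (thyroid per organ). Groups: S study 5 rats per time; R study 5 at 30 min, 4 at 60 and 120 min.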

Blood [4] = assay: Biodistribution in 9L cells bearing Fischer 344 rat blood at 15 to 30 uCi, iv after 60 mins; assay type: ADME, organism-based; settings: in vivo, 1 h; summary of the method: as §2
Blood [5] = assay: Biodistribution in 9L cells bearing Fischer 344 rat blood at 15 to 30 uCi, iv after 120 mins; assay type: ADME, organism-based; settings: in vivo, 2 h; summary of the method: as §2
Heart [6] = assay: Biodistribution in 9L cells bearing Fischer 344 rat heart at 15 to 30 uCi, iv after 30 mins; assay type: ADME, organism-based; settings: in vivo, 0.5 h; summary of the method: as §2
Heart [7] = assay: Biodistribution in 9L cells bearing Fischer 344 rat heart at 15 to 30 uCi, iv after 60 mins; assay type: ADME, organism-based; settings: in vivo, 1 h; summary of the method: as §2
Heart [8] = assay: Biodistribution in 9L cells bearing Fischer 344 rat heart at 15 to 30 uCi, iv after 120 mins; assay type: ADME, organism-based; settings: in vivo, 2 h; summary of the method: as §2
Lung [9] = assay: Biodistribution in 9L cells bearing Fischer 344 rat lung at 15 to 30 uCi, iv after 30 mins; assay type: ADME, organism-based; settings: in vivo, 0.5 h; summary of the method: as §2
Lung [10] = assay: Biodistribution in 9L cells bearing Fischer 344 rat lung at 15 to 30 uCi, iv after 60 mins; assay type: ADME, organism-based; settings: in vivo, 1 h; summary of the method: as §2
Lung [11] = assay: Biodistribution in 9L cells bearing Fischer 344 rat lung at 15 to 30 uCi, iv after 120 mins; assay type: ADME, organism-based; settings: in vivo, 2 h; summary of the method: as §2
Liver [12] = assay: Biodistribution in 9L cells bearing Fischer 344 rat liver at 15 to 30 uCi, iv after 30 mins; assay type: ADME, organism-based; settings: in vivo, 0.5 h; summary of the method: as §2
Liver [13] = assay: Biodistribution in 9L cells bearing Fischer 344 rat liver at 15 to 30 uCi, iv after 60 mins; assay type: ADME, organism-based; settings: in vivo, 1 h; summary of the method: as §2
Liver [14] = assay: Biodistribution in 9L cells bearing Fischer 344 rat liver at 15 to 30 uCi, iv after 120 mins; assay type: ADME, organism-based; settings: in vivo, 2 h; summary of the method: as §2
Pancreas [15] = assay: Biodistribution in 9L cells bearing Fischer 344 rat pancreas at 15 to 30 uCi, iv after 30 mins; assay type: ADME, organism-based; settings: in vivo, 0.5 h; summary of the method: as §2
Pancreas [16] = assay: Biodistribution in 9L cells bearing Fischer 344 rat pancreas at 15 to 30 uCi, iv after 60 mins; assay type: ADME, organism-based; settings: in vivo, 1 h; summary of the method: as §2
Pancreas [17] = assay: Biodistribution in 9L cells bearing Fischer 344 rat pancreas at 15 to 30 uCi, iv after 120 mins; assay type: ADME, organism-based; settings: in vivo, 2 h; summary of the method: as §2
Spleen [18] = assay: Biodistribution in 9L cells bearing Fischer 344 rat spleen at 15 to 30 uCi, iv after 30 mins; assay type: ADME, organism-based; settings: in vivo, 0.5 h; summary of the method: as §2
Spleen [19] = assay: Biodistribution in 9L cells bearing Fischer 344 rat spleen at 15 to 30 uCi, iv after 60 mins; assay type: ADME, organism-based; settings: in vivo, 1 h; summary of the method: as §2
Spleen [20] = assay: Biodistribution in 9L cells bearing Fischer 344 rat spleen at 15 to 30 uCi, iv after 120 mins; assay type: ADME, organism-based; settings: in vivo, 2 h; summary of the method: as §2
Kidney [21] = assay: Biodistribution in 9L cells bearing Fischer 344 rat kidney at 15 to 30 uCi, iv after 30 mins; assay type: ADME, organism-based; settings: in vivo, 0.5 h; summary of the method: as §2
Kidney [22] = assay: Biodistribution in 9L cells bearing Fischer 344 rat kidney at 15 to 30 uCi, iv after 60 mins; assay type: ADME, organism-based; settings: in vivo, 1 h; summary of the method: as §2
Kidney [23] = assay: Biodistribution in 9L cells bearing Fischer 344 rat kidney at 15 to 30 uCi, iv after 120 mins; assay type: ADME, organism-based; settings: in vivo, 2 h; summary of the method: as §2
Muscle tissue [24] = assay: Biodistribution in 9L cells bearing Fischer 344 rat muscle at 15 to 30 uCi, iv after 30 mins; assay type: ADME, organism-based; settings: in vivo, 0.5 h; summary of the method: as §2
Muscle tissue [25] = assay: Biodistribution in 9L cells bearing Fischer 344 rat muscle at 15 to 30 uCi, iv after 60 mins; assay type: ADME, organism-based; settings: in vivo, 1 h; summary of the method: as §2
Muscle tissue [26] = assay: Biodistribution in 9L cells bearing Fischer 344 rat muscle at 15 to 30 uCi, iv after 120 mins; assay type: ADME, organism-based; settings: in vivo, 2 h; summary of the method: as §2
Brain [27] = assay: Biodistribution in 9L cells bearing Fischer 344 rat brain at 15 to 30 uCi, iv after 30 mins; assay type: ADME, organism-based; settings: in vivo, 0.5 h; summary of the method: as §2
Brain [28] = assay: Biodistribution in 9L cells bearing Fischer 344 rat brain at 15 to 30 uCi, iv after 60 mins; assay type: ADME, organism-based; settings: in vivo, 1 h; summary of the method: as §2
Brain [29] = assay: Biodistribution in 9L cells bearing Fischer 344 rat brain at 15 to 30 uCi, iv after 120 mins; assay type: ADME, organism-based; settings: in vivo, 2 h; summary of the method: as §2
Rattus norvegicus [30] = assay: Biodistribution in 9L cells bearing Fischer 344 rat tumor at 15 to 30 uCi, iv after 30 mins; assay type: ADME, organism-based, Neoplasm; settings: in vivo, 0.5 h; summary of the method: as §2
Rattus norvegicus [31] = assay: Biodistribution in 9L cells bearing Fischer 344 rat tumor at 15 to 30 uCi, iv after 60 mins; assay type: ADME, organism-based, Neoplasm; settings: in vivo, 1 h; summary of the method: as §2
Rattus norvegicus [32] = assay: Biodistribution in 9L cells bearing Fischer 344 rat tumor at 15 to 30 uCi, iv after 120 mins; assay type: ADME, organism-based, Neoplasm; settings: in vivo, 2 h; summary of the method: as §2
Bone [33] = assay: Biodistribution in 9L cells bearing Fischer 344 rat bone at 15 to 30 uCi, iv after 30 mins; assay type: ADME, organism-based, Bone element; settings: in vivo, 0.5 h; summary of the method: as §2
Bone [34] = assay: Biodistribution in 9L cells bearing Fischer 344 rat bone at 15 to 30 uCi, iv after 60 mins; assay type: ADME, organism-based, Bone element; settings: in vivo, 1 h; summary of the method: as §2
Bone [35] = assay: Biodistribution in 9L cells bearing Fischer 344 rat bone at 15 to 30 uCi, iv after 120 mins; assay type: ADME, organism-based, Bone element; settings: in vivo, 2 h; summary of the method: as §2
Testes [36] = assay: Biodistribution in 9L cells bearing Fischer 344 rat testes at 15 to 30 uCi, iv after 30 mins; assay type: ADME, organism-based, Testis; settings: in vivo, 0.5 h; summary of the method: as §2
Testes [37] = assay: Biodistribution in 9L cells bearing Fischer 344 rat testes at 15 to 30 uCi, iv after 60 mins; assay type: ADME, organism-based, Testis; settings: in vivo, 1 h; summary of the method: as §2
Testes [38] = assay: Biodistribution in 9L cells bearing Fischer 344 rat testes at 15 to 30 uCi, iv after 120 mins; assay type: ADME, organism-based, Testis; settings: in vivo, 2 h; summary of the method: as §2
Thyroid gland [39] = assay: Biodistribution in 9L cells bearing Fischer 344 rat thyroid at 15 to 30 uCi, iv after 30 mins; assay type: ADME, organism-based; settings: in vivo, 0.5 h; summary of the method: as §2
Thyroid gland [40] = assay: Biodistribution in 9L cells bearing Fischer 344 rat thyroid at 15 to 30 uCi, iv after 60 mins; assay type: ADME, organism-based; settings: in vivo, 1 h; summary of the method: as §2
Thyroid gland [41] = assay: Biodistribution in 9L cells bearing Fischer 344 rat thyroid at 15 to 30 uCi, iv after 120 mins; assay type: ADME, organism-based; settings: in vivo, 2 h; summary of the method: as §2
Nucleic Acid [42] = assay: Ratio of drug level in tumor to brain in 9L cells bearing Fischer 344 rat at 15 to 30 uCi, iv after 30 mins; assay type: ADME, organism-based; settings: in vivo, 0.5 h
Summary of the method: (§3)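 Intracranial 9L gliosarcoma in male Fischer 344 rats (125–175 g). The 123I-labelled (S) or 131I-labelled (R) tracer was given iv in saline. Tumor and normal brain %ID/g were measured at 30, 60 or 120 min, and the ratio was taken from these. Groups were 5 per time for S, and 5/4/4 for R.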

Nucleic Acid [43] = assay: Ratio of drug level in tumor to brain in 9L cells bearing Fischer 344 rat at 15 to 30 uCi, iv after 60 mins; assay type: ADME, organism-based; settings: in vivo, 1 h; summary of the method: as §3
Nucleic Acid [44] = assay: Ratio of drug level in tumor to brain in 9L cells bearing Fischer 344 rat at 15 to 30 uCi, iv after 120 mins; assay type: ADME, organism-based; settings: in vivo, 2 h; summary of the method: as §3

C[C@@](N)(/C=C/[131I])C(=O)O
Drug uptake (9L [1]): 0.07 %ID | Activity (9L [2]): 57% | Drug uptake (Blood [3]): 0.22 % ID/g | Drug uptake (Blood [4]): 0.69 % ID/g | Drug uptake (Blood [5]): 0.56 % ID/g | Drug uptake (Heart [6]): 0.19 % ID/g | Drug uptake (Heart [7]): 0.43 % ID/g | Drug uptake (Heart [8]): 0.34 % ID/g | Drug uptake (Lung [9]): 0.27 % ID/g | Drug uptake (Lung [10]): 0.65 % ID/g | Drug uptake (Lung [11]): 0.45 % ID/g | Drug uptake (Liver [12]): 0.31 % ID/g | Drug uptake (Liver [13]): 0.6 % ID/g | Drug uptake (Liver [14]): 0.37 % ID/g | Drug uptake (Pancreas [15]): 1.21 % ID/g | Drug uptake (Pancreas [16]): 1.86 % ID/g | Drug uptake (Pancreas [17]): 0.78 % ID/g | Drug uptake (Spleen [18]): 0.3 % ID/g | Drug uptake (Spleen [19]): 0.5 % ID/g | Drug uptake (Spleen [20]): 0.31 % ID/g | Drug uptake (Kidney [21]): 2.91 % ID/g | Drug uptake (Kidney [22]): 3.43 % ID/g | Drug uptake (Kidney [23]): 1.76 % ID/g | Drug uptake (Muscle tissue [24]): 0.26 % ID/g | Drug uptake (Muscle tissue [25]): 0.4 % ID/g | Drug uptake (Muscle tissue [26]): 0.26 % ID/g | Drug uptake (Brain [27]): 0.018 % ID/g | Drug uptake (Brain [28]): 0.066 % ID/g | Drug uptake (Brain [29]): 0.051 % ID/g | Drug uptake (Rattus norvegicus [30]): 0.19 % ID/g | Drug uptake (Rattus norvegicus [31]): 0.51 % ID/g | Drug uptake (Rattus norvegicus [32]): 0.39 % ID/g | Drug uptake (Bone [33]): 0.13 % ID/g | Drug uptake (Bone [34]): 0.34 % ID/g | Drug uptake (Bone [35]): 0.26 % ID/g | Drug uptake (Testes [36]): 0.09 % ID/g | Drug uptake (Testes [37]): 0.26 % ID/g | Drug uptake (Testes [38]): 0.23 % ID/g | Drug uptake (Thyroid gland [39]): 0.08 %ID/organ | Drug uptake (Thyroid gland [40]): 0.25 %ID/organ | Drug uptake (Thyroid gland [41]): 0.36 %ID/organ | Ratio (Nucleic Acid [42]): 10 | Ratio (Nucleic Acid [43]): 7.7 | Ratio (Nucleic Acid [44]): 7.6
